Source: ChEMBL document CHEMBL1143843, “Antiviral and cellular metabolism interactions between Dexelvucitabine and lamivudine” (Antimicrob Agents Chemother, 2007)
Activity calls are given as the source filed them. No cut-off for these calls is given here.

What was measured:
[1] = system: PBMC; experiment: Reduction of Lamivudine triphosphate level at 100 uM in human PBMC; type: functional; design: scale not given: the % may be the effect or the level left
Procedure, shortened: (§1)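 CEM or PHA-stimulated primary human PBM cells (2 x 10^6 per point) given 10 µM [3H]3TC plus unlabeled competitor at 1, 33.3 or 100 µM for 4 h, in triplicate; cells washed in cold PBS, extracted overnight in 60% methanol; metabolites separated by ion-pairing reverse-phase C18 HPLC (ammonium acetate/TBAP pH 7.0, methanol gradient); radioactivity counted; detection limit about 0.01 pmol/10^6 cells.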

[2] = system: CCRF-CEM; experiment: Reduction in Lamivudine metabolite level in human CEM cells at 100 uM; type: functional; design: scale not given: the % may be the effect or the level left; procedure, shortened: as §1
[3] = system: CCRF-CEM; experiment: Reduction in Lamivudine metabolite level in human CEM cells at 1 uM; type: functional, cell-based
Procedure, shortened: (§2)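 Competition assay in triplicate in CEM and PHA-stimulated PBM cells (2 x 10^6 per point). Cells received 10 µM [3H]3TC plus unlabeled DFC, or 10 µM [3H]DFC plus unlabeled 3TC, with the unlabeled drug at 1, 33.3 or 100 µM, for 4 h. After cold-PBS washes, 60% methanol extracts were separated by ion-pair reverse-phase HPLC. Labeled metabolites, including TP and DP-choline, were quantified by scintillation counting against radiolabel alone.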

[4] = system: CCRF-CEM; experiment: Reduction in Lamivudine diphosphate choline level in human CEM cells; type: functional, cell-based; procedure, shortened: as §2
[5] = system: CCRF-CEM; experiment: Reduction in Lamivudine metabolite level in human CEM cells at 33.3 uM; type: functional; design: scale not given: the % may be the effect or the level left; procedure, shortened: as §1
[6] = system: CCRF-CEM; experiment: Reduction of Lamivudine triphosphate level at 100 uM in human CEM cells; type: functional; design: scale not given: the % may be the effect or the level left; procedure, shortened: as §1
[7] = system: Human immunodeficiency virus 1; experiment: Antiviral activity against HIV1 LAI in human PBM cells; type: functional, organism-based; conditions: Human immunodeficiency virus 1, LAI, PBMC
Procedure, shortened: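 HIV-1 LAI added to PHA-stimulated (3-day) primary human PBM cells 1 h before drugs; medium with recombinant IL-2 (26.5 units/ml); drugs alone or combined at fixed ratios (10:1, 3:1, 25:1, 100:1); 5 days culture; supernatant virus pelleted by centrifugation, RT activity measured radiometrically; combination index with confidence intervals by computer algorithm.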

[8] = system: CCRF-CEM; experiment: Reduction in [3H]dexelvucitabine triphosphate in human CEM cells at 1 uM; type: functional, cell-based; procedure, shortened: as §2
[9] = system: CCRF-CEM; experiment: Reduction in [3H]dexelvucitabine triphosphate in human CEM cells per 10^6 cells at 33.3 uM; type: functional
Procedure, shortened: (§3)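 CEM or PHA-stimulated primary human PBM cells (2 x 10^6 per point) given 10 µM [3H]DFC plus unlabeled 3TC at 1, 33.3 or 100 µM for 4 h, in triplicate; 60% methanol extracts resolved by ion-pairing reverse-phase C18 HPLC; metabolites (TP, DP-choline) quantified by scintillation counting as pmol/10^6 cells.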

[10] = system: CCRF-CEM; experiment: (§4) Reduction in dexelvucitabine diphosphate choline level in human CEM cells at 1 uM; type: functional; design: scale not given: the % may be the effect or the level left; procedure, shortened: as §3
[11] = system: CCRF-CEM; experiment: as §4; type: functional; design: scale not given: the % may be the effect or the level left; procedure, shortened: as §3; remark: listed apart in the source
[12] = system: PBMC; experiment: Reduction in dexelvucitabine diphosphate choline level in PHA-stimulated human PBMC at 1 uM; type: functional, cell-based; procedure, shortened: as §2
[13] = system: CCRF-CEM; experiment: Reduction in dexelvucitabine diphosphate choline level in human CEM cells at 33.3 uM; type: functional; design: scale not given: the % may be the effect or the level left; procedure, shortened: as §3
[14] = system: CCRF-CEM; experiment: Reduction in [3H]dexelvucitabine triphosphate in human CEM cells per 10^6 cells at 100 uM; type: functional; procedure, shortened: as §3
[15] = system: PBMC; experiment: Reduction in dexelvucitabine diphosphate choline level in human PBMC at 1 uM; type: functional; design: scale not given: the % may be the effect or the level left; procedure, shortened: as §3
[16] = system: CCRF-CEM; experiment: Reduction in dexelvucitabine diphosphate choline level in human CEM cells at 100 uM; type: functional; design: scale not given: the % may be the effect or the level left; procedure, shortened: as §3
[17] = system: PBMC; experiment: Reduction in dexelvucitabine diphosphate choline level in human PBMC at 33.3 uM; type: functional; design: scale not given: the % may be the effect or the level left; procedure, shortened: as §3
[18] = system: PBMC; experiment: Reduction in dexelvucitabine diphosphate choline level in human PBMC at 100 uM; type: functional; design: scale not given: the % may be the effect or the level left; procedure, shortened: as §3
[19] = system: PBMC; experiment: Drug level in human PBMC per 10^6 cells at 10 uM after 4 hrs; type: ADME, cell-based
Procedure, shortened: (§5)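 CEM cells or PBM cells stimulated 3 days with PHA, 2 x 10^6 cells per time point, were given 10 µM [3H]DFC or [3H]3TC for 4 h. Cells were washed three times in cold PBS and counted, with viability checked by trypan blue. Metabolites were extracted overnight in 60% methanol and resolved by ion-pair C18 HPLC (ammonium acetate/TBAP pH 7.0, 0–50% methanol), then radioactivity was counted. LOD was about 0.01 pmol/10^6 cells.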

[20] = system: CCRF-CEM; experiment: Drug level in human CEM cells per 10^6 cells at 10 uM after 4 hrs; type: ADME, cell-based; procedure, shortened: as §5

With Nc1nc(=O)n([C@H]2C=C[C@@H](CO)O2)cc1F [DEXELVUCITABINE] the Activity [1] was 46%, the Activity [2] was 13% and the Activity [3] was “inactive”. The Activity [4] was “inactive”, the Activity [5] was 10% and the Activity [6] was 25%. The EC50 [7] was 75 nM and the EC90 [7] was 230 nM.
For Nc1ccn([C@@H]2CS[C@H](CO)O2)c(=O)n1 (single isomer, unassigned) [LAMIVUDINE], the Activity [8] was “inactive”, the Activity [9] was 0.67 pmol and the Activity [10] was 74%. The Activity [11] was 74%, the Activity [12] was “Active” and the Activity [13] was 83%. The Activity [14] was 0.41 pmol, the Activity [15] was 48% and the Activity [16] was 92%. The Activity [17] was 83%, the EC50 [7] was 26 nM and the EC90 [7] was 120 nM. For the same molecule, the Activity [18] was 92%.
Work on Nc1ccn([C@@H]2CS[C@H](COP(=O)(O)OP(=O)(O)OP(=O)(O)O)O2)c(=O)n1 [LAMIVUDINE TRIPHOSPHATE] yielded a Drug uptake [19] of 2.01 pmol and a Drug uptake [20] of 5.7 pmol.
